# How the values were obtained:
# U373 MG = assay: Cytotoxic activity was evaluated against U373MG tumor cells; format: functional, cell-based, U-373MG ATCC; conditions: Homo sapiens
# Procedure, shortened: (§1)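 Cytotoxicity was read by MTT dye reduction for suspension cultures or sulforhodamine B for monolayer cultures. For reversal of multidrug resistance, reserpine was added as reversing agent ([…] as printed).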
# Candida albicans [1] = assay: Minimum inhibitory concentration evaluated against Candida albicans; format: functional
# HCT-8 = assay: Activity was evaluated against HCT-8 tumor cells; format: functional, cell-based; conditions: Homo sapiens; procedure, shortened: as §1
# D54 cell line = assay: Cytotoxic Activity was evaluated against D54 tumor cells; format: functional, cell-based; conditions: Homo sapiens; procedure, shortened: as §1
# [2] = Cytotoxic activity was evaluated against L tumor cells; format: functional, cell-based; conditions: Mus musculus; procedure, shortened: as §1
# U-87 MG = assay: Cytotoxic activity was evaluated against U87MG tumor cells; format: functional, cell-based, U-87MG ATCC; conditions: Homo sapiens; procedure, shortened: as §1
# Dihydrofolate reductase [3] = biological target: T1, Dihydrofolate reductase (Candida albicans, UniProt P22906); assay: Inhibition of Dihydrofolate reductase enzyme from Candida albicans
# T1 sequence (P22906 whole entry): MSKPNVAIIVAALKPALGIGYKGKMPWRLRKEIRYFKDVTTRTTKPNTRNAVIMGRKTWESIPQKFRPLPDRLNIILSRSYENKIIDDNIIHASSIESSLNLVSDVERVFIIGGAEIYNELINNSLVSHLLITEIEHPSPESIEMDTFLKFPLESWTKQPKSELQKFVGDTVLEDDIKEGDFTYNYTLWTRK
# A549 = assay: Cytotoxic activity evaluated against A549 tumor cells; conditions: Homo sapiens
# P388 = assay: Cytotoxic activity was evaluated against P388D1 tumor cells; format: functional, cell-based; conditions: Mus musculus; procedure, shortened: as §1
# [4] = Cytotoxic activity was evaluated against Daoy tumor cells; format: functional, cell-based; conditions: Homo sapiens; procedure, shortened: as §1
# Vero = assay: Cytotoxic Activity was evaluated against Vero tumor cells; format: functional, cell-based; conditions: Chlorocebus sabaeus; procedure, shortened: as §1
# [5] = Relative concentration of compound in brain compared to concentration in plasma (9.4 ug/mL) at the time of tissue collection from mice; relative concentration; format: ADME, organism-based; conditions: mouse, read-out: Other
# Dihydrofolate reductase [6] = biological target: T2, Dihydrofolate reductase (Homo sapiens, UniProt P00374); assay: Inhibition of human recombinant Dihydrofolate reductase enzyme
# T2 sequence (P00374 whole entry): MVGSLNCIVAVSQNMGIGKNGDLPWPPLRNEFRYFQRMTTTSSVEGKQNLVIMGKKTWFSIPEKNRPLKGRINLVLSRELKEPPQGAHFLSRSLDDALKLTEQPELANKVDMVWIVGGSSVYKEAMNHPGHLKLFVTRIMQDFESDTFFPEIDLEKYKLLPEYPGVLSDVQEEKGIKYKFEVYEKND
# Candida albicans [7] = assay: Minimum inhibitory concentration was evaluated against Candida albicans; format: functional
# [8] = Relative concentration of compound (70 mg/Kg) in lung compared to concentration in plasma (160 ug/mL) at the time of tissue collection from rabbit; relative concentration; format: ADME, organism-based, Oryctolagus cuniculus; conditions: read-out: Activity
# NCI-H460 = assay: Cytotoxic Activity was evaluated against H460 tumor cells; format: functional, cell-based; conditions: Homo sapiens; procedure, shortened: as §1
# [9] = Relative concentration of compound (70 mg/Kg) in brain compared to concentration in plasma (160 ug/mL) at the time of tissue collection from rabbit; relative concentration; format: ADME, organism-based, Oryctolagus cuniculus; conditions: read-out: Activity
# 143B = assay: Cytotoxic Activity was evaluated against 143B (TK-) tumor cells; format: functional, cell-based; conditions: Homo sapiens; procedure, shortened: as §1
MIC (Candida albicans [1]) [µg/mL],IC50 (HCT-8) [nM],Kp [5],Kp [8],Kp [9],Compound,IC50 (U373 MG) [nM],IC50 (D54 cell line) [nM],IC50 [2] [nM],IC50 (U-87 MG) [nM],Ki (Dihydrofolate reductase [3]) [nM],IC50 (A549) [nM],IC50 (P388) [nM],IC50 [4] [nM],IC50 (Vero) [nM],Ki (Dihydrofolate reductase [6]) [nM],MIC (Candida albicans [7]) [µg/mL],IC50 (NCI-H460) [nM],IC50 (143B) [nM]
> 50,1.8,0.1,,,COc1cc(NCc2ccc3nc(N)nc(N)c3c2C)cc(OC)c1OC [TRIMETREXATE],9.6,60,4.7,11,1.9,5.3,2.7,12,16,,,,
,,,,,COc1cc(Cn2ccc3c4c(N)nc(N)nc4ccc32)cc(OC)c1OC,,,,,0.23,,,,,0.006,5,,
,,,0.05,0.006,CN(Cc1cnc2nc(N)nc(N)c2n1)c1ccc(C(=O)N[C@@H](CCC(=O)O)C(=O)O)cc1 [METHOTREXATE],12,16,8.3,22,,31,4.8,9,9.2,,,9.5,8.8

# Reference: ChEMBL document CHEMBL1129493 (J Med Chem, 1996)
